How the values were obtained:
[1] = test system: Mus musculus; test: Antialzheimer activity in 5XFAD mouse assessed as average diameter of claudin-5 blood vessels in Thio-S negative retro spinal cortex at 1200 ppm administered as rodent chow starting from 1.5 months and measured after 4 months by immunolabeling analysis; assay type: functional; conditions: route po, time 2.5 months, 1825 h
[2] = molecular target: Calcium/calmodulin-dependent protein kinase type IV (Homo sapiens, UniProt Q16566); test: Inhibition of CAMK4 (unknown origin)
[3] = molecular target: Testis-specific serine/threonine-protein kinase 2 (Homo sapiens, UniProt Q96PF2); test: Inhibition of STK22B (unknown origin)
[4] = molecular target: MAP/microtubule affinity-regulating kinase 4 (Homo sapiens, UniProt Q96L34); test: Inhibition of MARK4 (unknown origin)
[5] = Prevention of St8sia5 gene downregulation in 5XFAD mouse hippocampus assessed as percent change in Reads Per kilo base per Million mapped reads at 1200 ppm administered as rodent chow starting from 1.5 months and measured after 7 months by RNA-Seq analysis (reference value: 42.024 to 86.833 %); assay type: functional; conditions: route po, time 5.5 months, 4015 h
[6] = molecular target: Cytoplasmic tyrosine-protein kinase BMX (Homo sapiens, UniProt P51813); test: Inhibition of BMX (unknown origin)
[7] = molecular target: Dual specificity protein kinase CLK2 (Homo sapiens, UniProt P49760); test: Inhibition of CLK2 (unknown origin)
[8] = molecular target: Mitogen-activated protein kinase 3 (Homo sapiens, UniProt P27361); test: Inhibition of MAPK3 (unknown origin)
[9] = test system: Mus musculus; test: Effect on APP processing pathway in 5XFAD mouse assessed as C-terminal PS1 protein signal intensity in cortex at 1200 ppm administered as rodent starting from 1.5 months and measured after 7 months (reference value: 42.868 to 145.444 %); assay type: functional; conditions: route po, time 5.5 months, 4015 h
[10] = Effect on ccl6 gene expression in 5XFAD mouse thalamus at 1200 ppm administered as rodent chow starting from 1.5 months and measured after 7 months by RNA-Seq analysis (reference value: 3.667 to 7.093 RPKM); assay type: functional; conditions: route po, time 5.5 months, 4015 h
[11] = Effect on Hexb gene expression in 5XFAD mouse hippocampus at 1200 ppm administered as rodent chow starting from 1.5 months and measured after 7 months by RNA-Seq analysis (reference value: 90.736 to 123.2 RPKM); assay type: functional; conditions: route po, time 5.5 months, 4015 h
[12] = Oral bioavailability in female rat at 45 mg/kg administered as single via gavage; assay type: ADME, organism-based; conditions: in vivo
[13] = molecular target: Eukaryotic elongation factor 2 kinase (Homo sapiens, UniProt O00418); test: Inhibition of EEF2K (unknown origin)
[14] = Prevention of Kcnq3 gene downregulation in 5XFAD mouse hippocampus assessed as percent change in Reads Per kilo base per Million mapped reads at 1200 ppm administered as rodent chow starting from 1.5 months and measured after 7 months by RNA-Seq analysis (reference value: 55.386 to 68.581 %); assay type: functional; conditions: route po, time 5.5 months, 4015 h
[15] = molecular target: T1, Macrophage colony-stimulating factor 1 receptor (Mus musculus) (UniProt P09581); test: In vivo inhibition of CSF1R in wildtype mouse assessed as number of Iba1 positive cells per FOV in subiculum at 1200 ppm administered as rodent chow starting from 1.5 months and measured after 7 months by immunolabeling based confocal microscopic analysis (reference value: 482 to 1085); assay type: functional; conditions: route po, time 5.5 months
T1 sequence (whole entry): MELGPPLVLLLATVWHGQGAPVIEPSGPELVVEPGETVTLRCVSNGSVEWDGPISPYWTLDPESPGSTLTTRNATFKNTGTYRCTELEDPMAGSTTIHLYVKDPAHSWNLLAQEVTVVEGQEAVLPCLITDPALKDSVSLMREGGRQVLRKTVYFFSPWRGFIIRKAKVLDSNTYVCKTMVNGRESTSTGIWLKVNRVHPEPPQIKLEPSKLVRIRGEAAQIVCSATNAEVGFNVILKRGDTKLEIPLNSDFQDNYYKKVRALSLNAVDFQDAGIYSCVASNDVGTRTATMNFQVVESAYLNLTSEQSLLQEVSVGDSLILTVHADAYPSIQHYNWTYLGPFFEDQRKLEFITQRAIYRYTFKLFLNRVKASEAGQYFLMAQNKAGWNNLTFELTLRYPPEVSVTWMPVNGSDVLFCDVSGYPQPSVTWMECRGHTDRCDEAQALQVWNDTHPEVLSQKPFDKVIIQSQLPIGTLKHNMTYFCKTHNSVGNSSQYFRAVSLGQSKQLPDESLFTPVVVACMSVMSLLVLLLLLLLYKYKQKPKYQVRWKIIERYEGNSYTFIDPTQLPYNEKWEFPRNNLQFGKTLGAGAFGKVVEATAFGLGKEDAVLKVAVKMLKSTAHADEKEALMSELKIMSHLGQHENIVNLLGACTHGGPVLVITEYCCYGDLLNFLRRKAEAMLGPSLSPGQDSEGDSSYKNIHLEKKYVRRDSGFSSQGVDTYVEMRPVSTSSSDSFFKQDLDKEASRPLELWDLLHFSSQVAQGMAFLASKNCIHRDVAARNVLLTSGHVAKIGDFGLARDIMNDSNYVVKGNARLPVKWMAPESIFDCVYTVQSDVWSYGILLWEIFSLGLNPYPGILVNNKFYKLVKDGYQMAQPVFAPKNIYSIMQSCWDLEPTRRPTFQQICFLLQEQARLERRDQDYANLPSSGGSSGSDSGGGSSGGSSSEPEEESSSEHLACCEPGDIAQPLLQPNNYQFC

[16] = molecular target: Dual specificity tyrosine-phosphorylation-regulated kinase 1A (Homo sapiens, UniProt Q13627); test: Inhibition of DYRK1A (unknown origin)
[17] = Effect on Spi1 gene expression in 5XFAD mouse thalamus at 1200 ppm administered as rodent chow starting from 1.5 months and measured after 7 months by RNA-Seq analysis (reference value: 2.107 to 3.285 RPKM); assay type: functional; conditions: route po, time 5.5 months, 4015 h
[18] = molecular target: Tyrosine-protein kinase ITK/TSK (Homo sapiens, UniProt Q08881); test: Inhibition of ITK (unknown origin)
[19] = test system: Mus musculus; test: Antialzheimer activity in 5XFAD mouse assessed as microglial elimination in cortex at 1200 ppm administered as rodent chow for 10 weeks by Thio-S staining based confocal microscopic analysis relative to control; assay type: functional; conditions: route po
How it was run: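 1.5-month-old 5xFAD mice fed 1200 ppm PLX5622 chow for 10 weeks; free-floating sections stained with Thio-S and immunolabeled for IBA1 (5% normal serum/0.2% Triton X-100 block, 60 min); confocal imaging of cortex and thalamus to assess remaining microglia.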

[20] = Effect on C1qa gene expression in 5XFAD mouse cortex at 1200 ppm administered as rodent chow starting from 1.5 months and measured after 7 months by RNA-Seq analysis (reference value: 31.609 to 64.988 RPKM); assay type: functional; conditions: route po, time 5.5 months, 4015 h
How it was run: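 WT and 5xFAD mice were treated with 1200 ppm PLX5622 chow or control chow from 1.5 to 7 months of age. Brains were microdissected into cortex, hippocampus and thalamus, and RNA was extracted from tissue powder. Whole-transcriptome RNA-Seq libraries were sequenced, with n = 4 per group per region (48 samples).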

[21] = Clearance in dog at 1.00 mg/kg, iv administered as single dose; assay type: ADME, organism-based, Canis lupus familiaris; conditions: in vivo
[22] = AUC (0 to infinity) in female rat at 1.13 mg/kg, iv administered as single dose; assay type: ADME, organism-based; conditions: in vivo

Chain of Tyrosine-protein kinase ITK/TSK (Q08881 whole entry): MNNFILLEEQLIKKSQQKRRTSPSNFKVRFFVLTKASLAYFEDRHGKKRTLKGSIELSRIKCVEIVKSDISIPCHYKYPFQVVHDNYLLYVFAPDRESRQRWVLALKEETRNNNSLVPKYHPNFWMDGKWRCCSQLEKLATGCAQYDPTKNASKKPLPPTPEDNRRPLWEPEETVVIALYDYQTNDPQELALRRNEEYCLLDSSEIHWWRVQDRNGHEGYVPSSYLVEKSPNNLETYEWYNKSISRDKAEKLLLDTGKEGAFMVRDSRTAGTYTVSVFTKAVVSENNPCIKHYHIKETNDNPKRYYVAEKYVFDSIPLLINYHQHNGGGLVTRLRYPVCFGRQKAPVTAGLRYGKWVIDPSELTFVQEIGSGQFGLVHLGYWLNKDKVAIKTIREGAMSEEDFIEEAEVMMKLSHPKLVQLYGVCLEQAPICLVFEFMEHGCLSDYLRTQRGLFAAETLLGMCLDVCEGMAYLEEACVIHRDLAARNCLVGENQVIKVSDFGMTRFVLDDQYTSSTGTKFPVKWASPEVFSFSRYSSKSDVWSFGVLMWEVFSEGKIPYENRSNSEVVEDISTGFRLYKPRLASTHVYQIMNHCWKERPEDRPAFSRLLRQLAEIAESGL
Chain of MAP/microtubule affinity-regulating kinase 4 (Q96L34 whole entry): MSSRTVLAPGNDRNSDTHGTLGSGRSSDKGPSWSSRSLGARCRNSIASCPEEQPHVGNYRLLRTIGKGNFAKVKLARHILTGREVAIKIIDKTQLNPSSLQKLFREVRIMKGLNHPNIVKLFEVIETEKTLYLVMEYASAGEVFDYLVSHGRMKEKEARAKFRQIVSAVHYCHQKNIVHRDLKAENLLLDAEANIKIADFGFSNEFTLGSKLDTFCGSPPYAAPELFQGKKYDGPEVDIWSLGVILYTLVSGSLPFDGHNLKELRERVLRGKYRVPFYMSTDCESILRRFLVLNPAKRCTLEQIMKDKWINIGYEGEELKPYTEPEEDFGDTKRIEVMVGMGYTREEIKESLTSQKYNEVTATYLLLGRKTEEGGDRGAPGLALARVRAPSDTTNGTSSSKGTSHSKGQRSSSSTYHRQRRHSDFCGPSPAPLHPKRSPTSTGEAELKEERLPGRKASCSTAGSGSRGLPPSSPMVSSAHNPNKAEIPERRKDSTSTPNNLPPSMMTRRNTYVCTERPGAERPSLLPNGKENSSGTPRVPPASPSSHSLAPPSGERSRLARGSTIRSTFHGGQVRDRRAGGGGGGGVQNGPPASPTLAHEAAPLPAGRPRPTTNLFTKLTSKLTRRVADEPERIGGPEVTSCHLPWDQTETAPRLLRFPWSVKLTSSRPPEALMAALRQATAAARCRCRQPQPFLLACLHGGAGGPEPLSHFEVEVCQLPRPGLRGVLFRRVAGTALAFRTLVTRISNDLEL
Chain of Mitogen-activated protein kinase 3 (P27361 whole entry): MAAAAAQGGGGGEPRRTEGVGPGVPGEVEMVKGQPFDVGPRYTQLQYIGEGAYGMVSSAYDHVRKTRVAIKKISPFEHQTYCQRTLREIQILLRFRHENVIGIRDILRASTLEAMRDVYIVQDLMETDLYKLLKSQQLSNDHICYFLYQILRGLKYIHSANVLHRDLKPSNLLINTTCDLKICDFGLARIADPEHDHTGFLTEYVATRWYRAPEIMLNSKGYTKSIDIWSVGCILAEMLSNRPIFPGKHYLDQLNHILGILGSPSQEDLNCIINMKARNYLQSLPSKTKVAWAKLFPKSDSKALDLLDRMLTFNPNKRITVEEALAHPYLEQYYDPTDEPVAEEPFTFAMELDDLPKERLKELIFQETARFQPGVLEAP
Chain of Cytoplasmic tyrosine-protein kinase BMX (P51813 whole entry): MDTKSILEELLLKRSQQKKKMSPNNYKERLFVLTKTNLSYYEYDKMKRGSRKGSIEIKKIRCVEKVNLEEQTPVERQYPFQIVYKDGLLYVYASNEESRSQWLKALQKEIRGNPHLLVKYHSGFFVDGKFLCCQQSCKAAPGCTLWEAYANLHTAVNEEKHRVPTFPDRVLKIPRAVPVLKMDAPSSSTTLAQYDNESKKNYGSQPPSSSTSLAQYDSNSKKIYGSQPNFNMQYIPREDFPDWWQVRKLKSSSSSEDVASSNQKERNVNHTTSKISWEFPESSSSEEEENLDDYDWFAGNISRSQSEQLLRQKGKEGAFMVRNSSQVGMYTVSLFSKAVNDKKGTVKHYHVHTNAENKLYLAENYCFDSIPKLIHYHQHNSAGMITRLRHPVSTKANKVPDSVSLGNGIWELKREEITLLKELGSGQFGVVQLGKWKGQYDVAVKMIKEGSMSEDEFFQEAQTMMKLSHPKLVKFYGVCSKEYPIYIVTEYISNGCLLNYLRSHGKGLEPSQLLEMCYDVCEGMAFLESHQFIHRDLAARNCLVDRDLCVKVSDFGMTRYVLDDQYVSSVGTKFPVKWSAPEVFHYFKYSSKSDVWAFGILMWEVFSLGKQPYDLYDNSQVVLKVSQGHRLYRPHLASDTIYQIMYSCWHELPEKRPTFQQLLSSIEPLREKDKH
Chain of Testis-specific serine/threonine-protein kinase 2 (Q96PF2 whole entry): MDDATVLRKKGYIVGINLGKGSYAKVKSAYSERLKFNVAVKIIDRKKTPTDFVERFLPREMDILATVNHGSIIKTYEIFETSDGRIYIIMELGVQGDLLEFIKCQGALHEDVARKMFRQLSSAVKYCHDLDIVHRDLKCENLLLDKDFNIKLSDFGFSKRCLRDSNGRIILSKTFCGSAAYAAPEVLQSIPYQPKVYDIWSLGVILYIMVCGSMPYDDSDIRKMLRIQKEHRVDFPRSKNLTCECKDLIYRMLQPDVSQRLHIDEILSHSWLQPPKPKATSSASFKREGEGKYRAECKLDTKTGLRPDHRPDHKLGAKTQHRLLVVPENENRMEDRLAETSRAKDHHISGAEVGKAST
Chain of Calcium/calmodulin-dependent protein kinase type IV (Q16566 whole entry): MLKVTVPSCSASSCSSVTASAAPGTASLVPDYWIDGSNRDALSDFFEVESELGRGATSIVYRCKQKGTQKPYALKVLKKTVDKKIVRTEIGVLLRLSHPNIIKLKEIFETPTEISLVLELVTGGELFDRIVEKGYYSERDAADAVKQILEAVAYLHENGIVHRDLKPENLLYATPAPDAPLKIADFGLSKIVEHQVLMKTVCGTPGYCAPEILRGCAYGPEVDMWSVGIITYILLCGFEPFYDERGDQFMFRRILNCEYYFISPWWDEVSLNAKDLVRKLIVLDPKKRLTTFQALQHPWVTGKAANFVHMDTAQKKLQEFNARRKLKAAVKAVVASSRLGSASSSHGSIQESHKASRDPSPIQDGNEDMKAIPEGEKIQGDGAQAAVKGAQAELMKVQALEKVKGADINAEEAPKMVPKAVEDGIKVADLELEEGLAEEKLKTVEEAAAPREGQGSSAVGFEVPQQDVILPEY
Chain of Dual specificity protein kinase CLK2 (P49760 whole entry): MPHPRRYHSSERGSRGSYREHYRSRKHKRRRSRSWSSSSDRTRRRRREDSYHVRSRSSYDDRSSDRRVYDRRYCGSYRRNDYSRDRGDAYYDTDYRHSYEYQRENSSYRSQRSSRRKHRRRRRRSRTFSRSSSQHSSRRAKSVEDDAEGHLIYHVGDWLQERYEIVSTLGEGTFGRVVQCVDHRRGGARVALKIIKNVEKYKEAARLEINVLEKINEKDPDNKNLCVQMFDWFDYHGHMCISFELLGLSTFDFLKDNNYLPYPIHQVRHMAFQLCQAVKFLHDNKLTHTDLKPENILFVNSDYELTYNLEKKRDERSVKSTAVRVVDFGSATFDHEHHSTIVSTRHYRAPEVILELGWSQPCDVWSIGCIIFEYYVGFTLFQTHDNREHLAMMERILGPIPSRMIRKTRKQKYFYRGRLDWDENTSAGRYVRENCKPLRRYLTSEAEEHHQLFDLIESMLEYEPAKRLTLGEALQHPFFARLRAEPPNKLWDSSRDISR
Chain of Eukaryotic elongation factor 2 kinase (O00418 whole entry): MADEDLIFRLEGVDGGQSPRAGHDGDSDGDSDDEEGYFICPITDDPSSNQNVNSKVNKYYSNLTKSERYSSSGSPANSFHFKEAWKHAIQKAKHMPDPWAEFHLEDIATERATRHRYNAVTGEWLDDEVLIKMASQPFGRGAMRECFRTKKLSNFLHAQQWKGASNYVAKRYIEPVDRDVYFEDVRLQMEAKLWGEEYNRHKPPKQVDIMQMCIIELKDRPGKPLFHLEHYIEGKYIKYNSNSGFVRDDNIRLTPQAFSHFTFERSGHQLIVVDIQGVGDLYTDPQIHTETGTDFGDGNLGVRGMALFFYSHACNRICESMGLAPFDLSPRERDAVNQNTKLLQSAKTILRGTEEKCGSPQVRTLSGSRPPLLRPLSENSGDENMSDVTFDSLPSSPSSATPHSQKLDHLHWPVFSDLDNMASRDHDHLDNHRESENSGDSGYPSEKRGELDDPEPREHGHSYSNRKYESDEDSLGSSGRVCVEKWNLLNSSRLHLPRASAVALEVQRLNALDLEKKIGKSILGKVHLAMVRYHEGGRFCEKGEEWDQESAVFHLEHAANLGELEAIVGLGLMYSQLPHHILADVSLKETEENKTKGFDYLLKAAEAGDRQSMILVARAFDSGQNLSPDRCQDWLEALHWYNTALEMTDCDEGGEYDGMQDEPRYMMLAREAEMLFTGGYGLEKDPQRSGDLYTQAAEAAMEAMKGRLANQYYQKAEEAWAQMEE

With `COc1ncc(F)cc1CNc1ccc(Cc2c[nH]c3ncc(C)cc23)c(F)n1` [PLX-5622] the Activity [1] was 1.786 um, the IC50 [2] was > 1 µM and the IC50 [3] was > 1 µM. For the same molecule, the IC50 [4] was > 1 µM, the Activity [5] was 74.641% and the IC50 [6] was > 1 µM. The IC50 [7] was > 1 µM, the IC50 [8] was > 1 µM and the Activity [9] was 12.015%. It also gave an Activity [10] of 0 RPKM, an Activity [11] of 16.382 RPKM and a bioavailability [12] of 89%. For the same molecule, the IC50 [13] was > 1 µM, the Activity [14] was 68.859% and the Activity [15] was 0. The IC50 [16] was > 1 µM, the Activity [17] was 0 RPKM and the IC50 [18] was > 1 µM. For the same molecule, the Activity [19] was >99%, the Activity [20] was 2.8 RPKM and the clearance [21] was 3 mL/min/kg. It also gave an AUC(0-inf) [22] of 5110 ng·h/mL.

From ChEMBL document CHEMBL5649170, “Sustained microglial depletion with CSF1R inhibitor impairs parenchymal plaque development in an Alzheimer's disease model” (Nat Commun, 2019)
